Reference: ChEMBL document CHEMBL4680128, “Synthesis of a novel and potent small-molecule antagonist of PAC1 receptor for the treatment of neuropathic pain” (Eur J Med Chem, 2020)
The source made the active and inactive calls.

Assays:
[1] = molecular target: T1, Pituitary adenylate cyclase-activating polypeptide type I receptor (Homo sapiens, UniProt P41586); test: Antagonist activity at PAC1 receptor (unknown origin) expressed in CHO cells assessed as inhibition of PACAP-induced inhibition of CREB phosphorylation preincubated for 30 mins followed by PACAP stimulation and measured after 30 mins by Western blot analysis; format: cell-based; conditions: for inhibition: filed as antagonist, time 60.0 min
How it was run: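 PAC1/CHO cells seeded at 1×10^5 cells/well and grown 48 h, then pretreated 30 min with agent over 10 pM to 10 nM (vehicle 0.1% DMSO). Stimulated with PACAP 1 nM for 30 min. Western blot of 20 µg lysate for phospho-CREB (Ser133) and total CREB, with pCREB normalised to total CREB. IC50 taken from the dose series. n = 3-5.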

[2] = organism: Mus musculus; test: Antiallodynic activity in PACAP-induced mechanical allodynia ddy mouse model assessed as increase in ipsilateral paw withdrawal threshold at 100 pmol, it; format: functional, organism-based
How it was run: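 Male ddY mice, 6 weeks old at start. Agent 100 pmol co-injected i.t. with PACAP 100 pmol in 5 µl by lumbar (L5/L6) puncture; diluted in PBS or ACSF. Hind-paw 50% withdrawal threshold measured with von Frey hairs by the up-down method. n = 6, compared with vehicle.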

[3] = system: Mus musculus; test: Antiallodynic activity in ddy mouse model of spinal nerve ligation-induced neuropathic pain assessed as […] at 100 pmol, it administered as single dose measured up to 24 hrs; format: functional, organism-based; conditions: time hrs <=24
[4] = Effect on nociception on contralateral paw in ddy mouse model of spinal nerve ligation-induced neuropathic pain at 100 pmol, it administered as single dose measured up to 24 hrs; format: ADME; conditions: in vivo, icv_or_intrathecal
[5] = Effect on nociception on contralateral paw in ddy mouse model of spinal nerve ligation-induced neuropathic pain at 30 mg/kg, po administered as single dose measured up to 24 hrs; format: ADME, organism-based; conditions: in vivo
How it was run: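 Spinal nerve ligation performed in male ddY mice. On day 14 after SNL, a single oral dose of 30 mg/kg given. Ipsilateral and contralateral hind-paw 50% gram thresholds measured by von Frey up-down method at serial times after dosing. n = 6 per group, compared with vehicle.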

[6] = molecular target: T1, Pituitary adenylate cyclase-activating polypeptide type I receptor; test: Antagonist activity at PAC1 receptor (unknown origin) expressed in CHO cells assessed as inhibition of PACAP-induced inhibition of CREB phosphorylation at 1 nM preincubated for 30 mins followed by PACAP stimulation and measured after 30 mins by Western blot analysis relative to control; values are per cent of control; conditions: time 60.0 min
Target sequence in this assay (P41586 21-468 limits assumed): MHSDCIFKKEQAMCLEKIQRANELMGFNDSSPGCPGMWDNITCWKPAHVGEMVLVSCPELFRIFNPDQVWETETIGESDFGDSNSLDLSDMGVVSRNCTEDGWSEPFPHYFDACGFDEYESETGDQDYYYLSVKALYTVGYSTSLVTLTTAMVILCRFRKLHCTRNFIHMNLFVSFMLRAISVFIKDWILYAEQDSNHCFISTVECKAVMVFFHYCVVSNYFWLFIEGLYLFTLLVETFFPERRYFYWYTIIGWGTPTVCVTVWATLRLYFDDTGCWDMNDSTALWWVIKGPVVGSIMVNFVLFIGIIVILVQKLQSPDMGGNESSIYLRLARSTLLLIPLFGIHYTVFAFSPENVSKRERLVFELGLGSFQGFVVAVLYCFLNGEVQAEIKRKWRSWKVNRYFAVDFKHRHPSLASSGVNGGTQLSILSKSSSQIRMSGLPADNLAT

## O=C(NCCc1c[nH]cn1)C1CC(=O)N(c2n[nH]c3ccccc23)C1 (centres undefined)
[1]
  IC50: 0.182 nM
  inhibition: Dose-dependent effect
[2]
  Activity: Active
[3]
  Activity: Active
[4]
  Activity: Non-Toxic
[5]
  Activity: Non-Toxic
[6]
  residual activity: 30.6%

## O=C(NCCc1c[nH]cn1)C1CC(=O)N(c2n[nH]c3c(Cl)cccc23)C1 (centres undefined)
[1]
  IC50: < 0.01 nM
  inhibition: Dose-dependent effect
[2]
  Activity: Active
[3]
  Activity: Active
[4]
  Activity: Non-Toxic
[5]
  Activity: Non-Toxic
[6]
  residual activity: 11.9%
